Data reported in ChEMBL document CHEMBL5653631, “A Potent and Selective ULK1 Inhibitor Suppresses Autophagy and Sensitizes Cancer Cells to Nutrient Stress” (iScience, 2018).

Columns and labels:
[1] = molecular target: T1, Inhibitor of nuclear factor kappa-B kinase subunit beta (Homo sapiens) (UniProt O14920); assay: Inhibition of human recombinant IKKb at 40 nM in presence of ATP by radiometric assay relative to control
T1 sequence (whole entry): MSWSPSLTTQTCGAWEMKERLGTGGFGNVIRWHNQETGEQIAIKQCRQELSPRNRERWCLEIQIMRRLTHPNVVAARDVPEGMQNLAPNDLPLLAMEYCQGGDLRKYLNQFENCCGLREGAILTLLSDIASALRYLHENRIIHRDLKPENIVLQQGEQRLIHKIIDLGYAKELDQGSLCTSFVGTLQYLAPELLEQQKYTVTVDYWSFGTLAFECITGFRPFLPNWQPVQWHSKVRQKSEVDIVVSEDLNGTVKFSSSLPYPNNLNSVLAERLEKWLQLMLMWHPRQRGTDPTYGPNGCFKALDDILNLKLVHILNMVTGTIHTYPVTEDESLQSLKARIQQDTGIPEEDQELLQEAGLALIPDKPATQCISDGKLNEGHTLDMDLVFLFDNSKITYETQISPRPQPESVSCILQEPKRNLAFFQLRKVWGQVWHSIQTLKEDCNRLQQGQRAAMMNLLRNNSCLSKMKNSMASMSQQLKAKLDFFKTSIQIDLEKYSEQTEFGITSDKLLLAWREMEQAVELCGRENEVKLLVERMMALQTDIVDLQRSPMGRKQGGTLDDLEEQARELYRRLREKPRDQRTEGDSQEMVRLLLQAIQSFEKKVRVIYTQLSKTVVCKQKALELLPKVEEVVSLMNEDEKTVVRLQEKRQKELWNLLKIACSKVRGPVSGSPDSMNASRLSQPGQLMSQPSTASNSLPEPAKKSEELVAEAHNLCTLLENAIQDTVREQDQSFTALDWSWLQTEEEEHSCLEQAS

[2] = molecular target: Phosphorylase b kinase gamma catalytic chain, skeletal muscle/heart isoform (Homo sapiens) (UniProt Q16816); assay: Inhibition of human recombinant PHKg1 at 40 nM in presence of ATP by radiometric assay relative to control
[3] = molecular target: T2, Serine/threonine-protein kinase TBK1 (Homo sapiens) (UniProt Q9UHD2); assay: Inhibition of human recombinant TBK1 at 40 nM related to control ULK1
T2 sequence (whole entry): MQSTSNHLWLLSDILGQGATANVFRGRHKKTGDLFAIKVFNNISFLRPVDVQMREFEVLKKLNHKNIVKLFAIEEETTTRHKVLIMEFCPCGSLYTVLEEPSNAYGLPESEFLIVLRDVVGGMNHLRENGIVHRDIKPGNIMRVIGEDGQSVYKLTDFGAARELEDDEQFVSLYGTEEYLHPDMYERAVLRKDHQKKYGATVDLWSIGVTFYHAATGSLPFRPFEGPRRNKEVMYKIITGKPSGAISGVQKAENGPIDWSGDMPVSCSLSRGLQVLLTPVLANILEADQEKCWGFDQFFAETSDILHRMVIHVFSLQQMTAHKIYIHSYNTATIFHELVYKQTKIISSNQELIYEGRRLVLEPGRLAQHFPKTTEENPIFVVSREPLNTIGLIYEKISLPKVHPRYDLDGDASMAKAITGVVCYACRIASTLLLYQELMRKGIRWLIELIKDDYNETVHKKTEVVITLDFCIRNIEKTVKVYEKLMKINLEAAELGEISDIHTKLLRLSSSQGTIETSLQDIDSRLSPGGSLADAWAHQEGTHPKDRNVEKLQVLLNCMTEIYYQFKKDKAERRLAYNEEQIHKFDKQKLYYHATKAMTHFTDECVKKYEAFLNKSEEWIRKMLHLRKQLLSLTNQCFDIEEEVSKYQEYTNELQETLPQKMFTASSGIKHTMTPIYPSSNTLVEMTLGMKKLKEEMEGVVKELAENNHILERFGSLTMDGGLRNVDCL

[4] = molecular target: Mitogen-activated protein kinase 8 (Homo sapiens) (UniProt P45983); assay: Inhibition of human recombinant JNK1 at 500 nM in presence of ATP by radiometric assay relative to control
[5] = molecular target: Serine/threonine-protein kinase 32B (Homo sapiens) (UniProt Q9NY57); assay: Inhibition of human recombinant YANK2 at 500 nM related to control ULK1
[6] = molecular target: RAC-alpha serine/threonine-protein kinase (Homo sapiens) (UniProt P31749); assay: Inhibition of human recombinant AKT1 at 15 nM in presence of ATP by radiometric assay relative to control
Outline: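 Panel of 327 recombinant human kinases in radiometric activity assays, each screened in duplicate at a single inhibitor concentration; percent activity remaining relative to vehicle control, percent inhibition taken as 100 minus activity remaining.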

[7] = molecular target: T3, Ephrin type-A receptor 8 (Homo sapiens) (UniProt P29322); assay: Inhibition of human recombinant EphA8 at 15 nM related to control ULK1
T3 sequence (whole entry): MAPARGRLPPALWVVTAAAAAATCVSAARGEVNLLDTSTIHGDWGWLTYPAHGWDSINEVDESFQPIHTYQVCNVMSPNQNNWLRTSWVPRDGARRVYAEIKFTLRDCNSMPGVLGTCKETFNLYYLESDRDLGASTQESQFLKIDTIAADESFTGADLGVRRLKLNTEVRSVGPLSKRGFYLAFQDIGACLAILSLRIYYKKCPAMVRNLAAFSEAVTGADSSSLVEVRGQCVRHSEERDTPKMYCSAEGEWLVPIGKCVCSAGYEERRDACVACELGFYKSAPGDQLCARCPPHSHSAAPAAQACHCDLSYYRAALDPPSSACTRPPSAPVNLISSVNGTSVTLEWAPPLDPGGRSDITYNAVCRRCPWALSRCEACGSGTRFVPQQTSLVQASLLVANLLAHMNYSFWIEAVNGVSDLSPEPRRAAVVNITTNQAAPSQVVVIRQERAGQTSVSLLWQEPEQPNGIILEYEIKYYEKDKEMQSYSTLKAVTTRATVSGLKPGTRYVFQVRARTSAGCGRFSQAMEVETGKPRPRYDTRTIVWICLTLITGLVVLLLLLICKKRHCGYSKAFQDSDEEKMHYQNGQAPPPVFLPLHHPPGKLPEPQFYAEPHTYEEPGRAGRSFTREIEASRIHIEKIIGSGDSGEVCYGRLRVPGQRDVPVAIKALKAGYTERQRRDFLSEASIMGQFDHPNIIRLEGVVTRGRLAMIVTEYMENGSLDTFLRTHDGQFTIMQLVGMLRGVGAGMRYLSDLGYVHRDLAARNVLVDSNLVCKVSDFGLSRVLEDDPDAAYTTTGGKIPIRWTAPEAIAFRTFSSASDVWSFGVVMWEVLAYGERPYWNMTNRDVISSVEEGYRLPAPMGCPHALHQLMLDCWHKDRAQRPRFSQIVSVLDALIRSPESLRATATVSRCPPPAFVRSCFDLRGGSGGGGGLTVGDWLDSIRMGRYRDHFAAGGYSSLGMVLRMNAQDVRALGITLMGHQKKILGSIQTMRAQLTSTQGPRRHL

Chain of RAC-alpha serine/threonine-protein kinase (Homo sapiens) (P31749 whole entry): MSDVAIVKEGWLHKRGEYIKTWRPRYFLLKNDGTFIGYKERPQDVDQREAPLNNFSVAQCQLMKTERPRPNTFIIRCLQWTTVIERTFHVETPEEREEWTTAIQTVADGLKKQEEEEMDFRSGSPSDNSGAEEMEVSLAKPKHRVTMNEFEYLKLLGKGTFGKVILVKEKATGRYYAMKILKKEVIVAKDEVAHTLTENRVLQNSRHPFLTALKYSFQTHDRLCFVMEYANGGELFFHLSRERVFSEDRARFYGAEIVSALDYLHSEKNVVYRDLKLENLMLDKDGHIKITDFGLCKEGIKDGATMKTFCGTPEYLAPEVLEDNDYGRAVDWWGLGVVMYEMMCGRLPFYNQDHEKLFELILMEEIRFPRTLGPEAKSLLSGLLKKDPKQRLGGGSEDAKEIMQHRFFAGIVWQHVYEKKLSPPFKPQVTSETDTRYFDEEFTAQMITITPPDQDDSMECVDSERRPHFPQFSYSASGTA
Chain of Phosphorylase b kinase gamma catalytic chain, skeletal muscle/heart isoform (Homo sapiens) (Q16816 whole entry, looked up, canonical isoform): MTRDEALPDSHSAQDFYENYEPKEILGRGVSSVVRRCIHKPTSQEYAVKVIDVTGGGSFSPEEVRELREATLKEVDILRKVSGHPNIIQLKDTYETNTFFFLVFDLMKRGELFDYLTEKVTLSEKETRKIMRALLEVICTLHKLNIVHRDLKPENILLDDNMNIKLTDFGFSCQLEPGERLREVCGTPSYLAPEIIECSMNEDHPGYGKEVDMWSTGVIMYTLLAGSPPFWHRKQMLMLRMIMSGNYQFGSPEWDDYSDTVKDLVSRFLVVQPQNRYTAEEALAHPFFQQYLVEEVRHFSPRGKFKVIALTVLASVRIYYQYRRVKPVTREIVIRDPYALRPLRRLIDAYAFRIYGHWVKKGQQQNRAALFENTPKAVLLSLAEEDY
Chain of Serine/threonine-protein kinase 32B (Homo sapiens) (Q9NY57 whole entry): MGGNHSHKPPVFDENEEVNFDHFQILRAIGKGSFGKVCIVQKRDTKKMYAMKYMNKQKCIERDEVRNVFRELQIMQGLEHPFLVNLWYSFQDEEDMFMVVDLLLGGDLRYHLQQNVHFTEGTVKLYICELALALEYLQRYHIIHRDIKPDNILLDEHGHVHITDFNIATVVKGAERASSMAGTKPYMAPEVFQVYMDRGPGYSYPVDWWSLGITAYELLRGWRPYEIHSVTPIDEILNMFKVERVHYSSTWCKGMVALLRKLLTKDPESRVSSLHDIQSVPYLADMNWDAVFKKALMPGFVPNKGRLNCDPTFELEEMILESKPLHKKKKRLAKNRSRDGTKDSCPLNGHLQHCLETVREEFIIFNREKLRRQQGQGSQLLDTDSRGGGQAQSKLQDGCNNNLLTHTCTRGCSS
Chain of Mitogen-activated protein kinase 8 (Homo sapiens) (P45983 whole entry): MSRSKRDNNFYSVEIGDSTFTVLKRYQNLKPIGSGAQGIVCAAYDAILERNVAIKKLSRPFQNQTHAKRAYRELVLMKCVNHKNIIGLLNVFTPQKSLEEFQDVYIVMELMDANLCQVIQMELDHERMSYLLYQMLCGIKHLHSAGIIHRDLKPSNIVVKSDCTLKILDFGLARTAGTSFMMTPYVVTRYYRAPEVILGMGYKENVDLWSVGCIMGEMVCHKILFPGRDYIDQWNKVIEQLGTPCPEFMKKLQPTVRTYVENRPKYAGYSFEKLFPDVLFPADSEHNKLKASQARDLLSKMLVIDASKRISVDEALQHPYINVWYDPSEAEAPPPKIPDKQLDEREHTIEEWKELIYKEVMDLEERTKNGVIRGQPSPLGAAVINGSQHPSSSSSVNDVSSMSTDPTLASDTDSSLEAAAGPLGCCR

In the case of O=C(N[C@@H](C1CC1)C(F)(F)F)c1cc(-c2cnn3cc(-c4ccc(F)cc4)cnc23)cs1, the inhibition [1] was 0%, the inhibition [2] was 12% and the fold change (FC) [3] was 0.36.
Compound CNC(=O)c1ccccc1Oc1nc(Nc2cc(OC)c(OC)c(OC)c2)ncc1Br has an inhibition [4] of 1% and a fold change (FC) [5] of 0.03.
For CC(C)[C@H](NC(=O)c1cc(-c2cnn3cc(-c4ccc(OCCN5CCCCC5)cc4)cnc23)cs1)C(F)(F)F, the inhibition [6] was 0% and the fold change (FC) [7] was 0.
